Measurements from ChEMBL document CHEMBL3875201, “Synthesis and in vitro antiviral evaluation of 4-substituted 3,4-dihydropyrimidinones” (Bioorg Med Chem Lett, 2017).

Test system: not listed separately
Assay: Cytotoxicity against human HeLa cells assessed as alterations in cell morphology by microscopic analysis
Format: toxicity, cell-based
Conditions: not given
Summary of the method: (§1)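 Compound added to subconfluent cell monolayers in 96-well plates together with virus (CPE reduction assay format); after 3–5 days incubation, cultures inspected by microscopy. MCC taken as compound concentration producing minimal alterations in cell morphology.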

SMILES	MCC
CCCCCCCCCCCC1NC(=O)NC(C)=C1C(=O)OCC (stereo unspecified)	> 100 µM
CCOC(=O)C1=C(C)NC(=O)NC1c1ccc(N(C)C)cc1 (stereo unspecified)	> 100 µM
CCOC(=O)C1=C(C)NC(=O)NC1c1cccs1 (stereo unspecified)	> 100 µM
CCOC(=O)C1=C(C)NC(=O)NC1c1ccccc1 (stereo unspecified)	> 100 µM
CCOC(=O)C1C2NC(=O)NC1(C)Oc1ccccc12 (stereo unspecified)	> 100 µM
CCOC(=O)C1=C(C)NC(=O)NC1c1ccc(Cl)cc1 (stereo unspecified)	> 100 µM
CCOC(=O)C1=C(C)NC(=O)NC1c1ccc(O)cc1 (stereo unspecified)	> 100 µM
CCOC(=O)C1=C(C)NC(=O)NC1CC(C)C (stereo unspecified)	> 100 µM

Test system: Punta Toro virus
Assay: Antiviral activity against Punta Toro virus infected in African green monkey Vero cells assessed as protection against virus-induced cytopathic effect at 20 uM measured after 3 to 5 days by microscopic analysis
Format: functional
Conditions: not given

SMILES	Activity
CCCCCCCCCCCC1NC(=O)NC(C)=C1C(=O)OCC (stereo unspecified)	81%

Test system: Punta Toro virus
Assay: Antiviral activity against Punta Toro virus infected in African green monkey Vero cells assessed as protection against virus-induced cytopathic effect measured after 3 to 5 days by microscopic analysis
Format: functional, cell-based
Conditions: not given

SMILES	Activity	EC50
CCCCCCCCCCCC1NC(=O)NC(C)=C1C(=O)OCC (stereo unspecified)	Dose-dependent effect	3 µM
CCOC(=O)C1=C(C)NC(=O)NC1c1ccc(N(C)C)cc1 (stereo unspecified)		> 100 µM
CCOC(=O)C1=C(C)NC(=O)NC1c1cccs1 (stereo unspecified)		> 100 µM
CCOC(=O)C1C2NC(=O)NC1(C)Oc1ccccc12 (stereo unspecified)		> 100 µM
CCOC(=O)C1=C(C)NC(=O)NC1c1ccc(O)cc1 (stereo unspecified)		> 100 µM
CCOC(=O)C1=C(C)NC(=O)NC1CC(C)C (stereo unspecified)		> 100 µM

Test system: not listed separately
Assay: Cytotoxicity against MDCK cells assessed as alterations in cell morphology by microscopic analysis
Format: toxicity, cell-based, Canis lupus familiaris
Conditions: dog
Summary of the method: as §1

SMILES	MCC
CCCCCCCCCCCC1NC(=O)NC(C)=C1C(=O)OCC (stereo unspecified)	> 100 µM
CCOC(=O)C1=C(C)NC(=O)NC1c1ccc(N(C)C)cc1 (stereo unspecified)	> 100 µM
CCOC(=O)C1=C(C)NC(=O)NC1c1cccs1 (stereo unspecified)	> 100 µM
CCOC(=O)C1=C(C)NC(=O)NC1c1ccccc1 (stereo unspecified)	> 100 µM
CCOC(=O)C1C2NC(=O)NC1(C)Oc1ccccc12 (stereo unspecified)	> 100 µM
CCOC(=O)C1=C(C)NC(=O)NC1c1ccc(Cl)cc1 (stereo unspecified)	> 100 µM
CCOC(=O)C1=C(C)NC(=O)NC1c1ccc(O)cc1 (stereo unspecified)	> 100 µM
CCOC(=O)C1=C(C)NC(=O)NC1CC(C)C (stereo unspecified)	> 100 µM

Test system: not listed separately
Assay: Cytotoxicity against African green monkey Vero cells assessed as alterations in cell morphology by microscopic analysis
Format: toxicity, cell-based
Conditions: chlorocebus sabaeus
Summary of the method: as §1

SMILES	MCC
CCCCCCCCCCCC1NC(=O)NC(C)=C1C(=O)OCC (stereo unspecified)	≥ 100 µM
CCOC(=O)C1=C(C)NC(=O)NC1c1ccc(N(C)C)cc1 (stereo unspecified)	100 µM
CCOC(=O)C1=C(C)NC(=O)NC1c1cccs1 (stereo unspecified)	> 100 µM
CCOC(=O)C1C2NC(=O)NC1(C)Oc1ccccc12 (stereo unspecified)	> 100 µM
CCOC(=O)C1=C(C)NC(=O)NC1c1ccc(O)cc1 (stereo unspecified)	> 100 µM
CCOC(=O)C1=C(C)NC(=O)NC1CC(C)C (stereo unspecified)	> 100 µM

Test system: not listed separately
Assay: Cytotoxicity against HEL cells assessed as alterations in cell morphology by microscopic analysis
Format: toxicity, cell-based
Conditions: human
Summary of the method: as §1

SMILES	MCC
CCCCCCCCCCCC1NC(=O)NC(C)=C1C(=O)OCC (stereo unspecified)	100 µM
CCOC(=O)C1=C(C)NC(=O)NC1c1ccc(N(C)C)cc1 (stereo unspecified)	> 100 µM
CCOC(=O)C1=C(C)NC(=O)NC1c1cccs1 (stereo unspecified)	> 100 µM
CCOC(=O)C1C2NC(=O)NC1(C)Oc1ccccc12 (stereo unspecified)	> 100 µM
CCOC(=O)C1=C(C)NC(=O)NC1c1ccc(Cl)cc1 (stereo unspecified)	> 100 µM
CCOC(=O)C1=C(C)NC(=O)NC1c1ccc(O)cc1 (stereo unspecified)	> 100 µM
CCOC(=O)C1=C(C)NC(=O)NC1CC(C)C (stereo unspecified)	> 100 µM

Test system: Yellow fever virus
Assay: Antiviral activity against Yellow fever virus infected in African green monkey Vero cells assessed as protection against virus-induced cytopathic effect measured after 3 to 5 days by microscopic analysis
Format: functional, cell-based
Conditions: not given

SMILES	EC50
CCCCCCCCCCCC1NC(=O)NC(C)=C1C(=O)OCC (stereo unspecified)	> 100 µM
CCOC(=O)C1=C(C)NC(=O)NC1c1ccc(N(C)C)cc1 (stereo unspecified)	> 100 µM
CCOC(=O)C1=C(C)NC(=O)NC1c1cccs1 (stereo unspecified)	> 100 µM
CCOC(=O)C1C2NC(=O)NC1(C)Oc1ccccc12 (stereo unspecified)	> 100 µM
CCOC(=O)C1=C(C)NC(=O)NC1c1ccc(O)cc1 (stereo unspecified)	> 100 µM
CCOC(=O)C1=C(C)NC(=O)NC1CC(C)C (stereo unspecified)	> 100 µM

Test system: Punta Toro virus
Assay: Potency index, ratio of Dextran sulphate EC50 to test compound EC50 for Punta Toro virus infected in African green monkey Vero cells
Format: functional
Conditions: not given

SMILES	Ratio EC50
CCCCCCCCCCCC1NC(=O)NC(C)=C1C(=O)OCC (stereo unspecified)	7

Test system: not listed separately
Assay: Cytotoxicity against human MT4 cells by MTS cell viability assay
Format: toxicity, cell-based
Conditions: not given

SMILES	CC50
CCCCCCCCCCCC1NC(=O)NC(C)=C1C(=O)OCC (stereo unspecified)	50 µM
CCOC(=O)C1=C(C)NC(=O)NC1c1ccc(N(C)C)cc1 (stereo unspecified)	> 125 µM
CCOC(=O)C1=C(C)NC(=O)NC1c1cccs1 (stereo unspecified)	> 125 µM
CCOC(=O)C1C2NC(=O)NC1(C)Oc1ccccc12 (stereo unspecified)	> 125 µM
CCOC(=O)C1=C(C)NC(=O)NC1c1ccc(O)cc1 (stereo unspecified)	> 125 µM
CCOC(=O)C1=C(C)NC(=O)NC1CC(C)C (stereo unspecified)	> 125 µM

Test system: Punta Toro virus
Assay: Potency index, ratio of ribavirin EC50 to test compound EC50 for Punta Toro virus infected in African green monkey Vero cells
Format: functional
Conditions: not given

SMILES	Ratio EC50
CCCCCCCCCCCC1NC(=O)NC(C)=C1C(=O)OCC (stereo unspecified)	17

Test system: Rift Valley fever virus
Assay: Antiviral activity against RVFV MP-12 infected in African green monkey Vero cells assessed as protection against virus-induced cytopathic effect at 100 uM measured after 3 to 5 days by microscopic analysis
Format: functional
Conditions: not given

SMILES	Activity
CCCCCCCCCCCC1NC(=O)NC(C)=C1C(=O)OCC (stereo unspecified)	40 - 50%

Test system: not listed separately
Assay: Cytotoxicity against cat CRFK cells assessed as by MTS cell viability assay
Format: toxicity, cell-based, Felis catus
Conditions: not given

SMILES	CC50
CCCCCCCCCCCC1NC(=O)NC(C)=C1C(=O)OCC (stereo unspecified)	> 100 µM
CCOC(=O)C1=C(C)NC(=O)NC1c1ccc(N(C)C)cc1 (stereo unspecified)	> 100 µM
CCOC(=O)C1=C(C)NC(=O)NC1c1cccs1 (stereo unspecified)	> 100 µM
CCOC(=O)C1C2NC(=O)NC1(C)Oc1ccccc12 (stereo unspecified)	> 100 µM
CCOC(=O)C1=C(C)NC(=O)NC1c1ccc(O)cc1 (stereo unspecified)	> 100 µM
CCOC(=O)C1=C(C)NC(=O)NC1CC(C)C (stereo unspecified)	> 100 µM

Test system: Mammalian orthoreovirus 1
Assay: Antiviral activity against Reovirus-1 infected in African green monkey Vero cells assessed as protection against virus-induced cytopathic effect measured after 3 to 5 days by microscopic analysis
Format: functional, cell-based
Conditions: Mammalian orthoreovirus 1, Vero

SMILES	EC50
CCCCCCCCCCCC1NC(=O)NC(C)=C1C(=O)OCC (stereo unspecified)	> 100 µM
CCOC(=O)C1=C(C)NC(=O)NC1c1ccc(N(C)C)cc1 (stereo unspecified)	> 100 µM
CCOC(=O)C1=C(C)NC(=O)NC1c1cccs1 (stereo unspecified)	> 100 µM
CCOC(=O)C1=C(C)NC(=O)NC1c1ccccc1 (stereo unspecified)	> 100 µM
CCOC(=O)C1C2NC(=O)NC1(C)Oc1ccccc12 (stereo unspecified)	> 100 µM
CCOC(=O)C1=C(C)NC(=O)NC1c1ccc(O)cc1 (stereo unspecified)	> 100 µM
CCOC(=O)C1=C(C)NC(=O)NC1CC(C)C (stereo unspecified)	> 100 µM

Test system: Coxsackievirus B4
Assay: Antiviral activity against Coxsackie virus B4 infected in African green monkey Vero cells assessed as protection against virus-induced cytopathic effect measured after 3 to 5 days by microscopic analysis
Format: functional, cell-based
Conditions: Enterovirus B

SMILES	EC50
CCCCCCCCCCCC1NC(=O)NC(C)=C1C(=O)OCC (stereo unspecified)	> 100 µM
CCOC(=O)C1=C(C)NC(=O)NC1c1ccc(N(C)C)cc1 (stereo unspecified)	> 100 µM
CCOC(=O)C1=C(C)NC(=O)NC1c1cccs1 (stereo unspecified)	> 100 µM
CCOC(=O)C1C2NC(=O)NC1(C)Oc1ccccc12 (stereo unspecified)	> 100 µM
CCOC(=O)C1=C(C)NC(=O)NC1c1ccc(O)cc1 (stereo unspecified)	> 100 µM
CCOC(=O)C1=C(C)NC(=O)NC1CC(C)C (stereo unspecified)	> 100 µM

Test system: Punta Toro virus
Assay: Potency index, ratio of mycophenolic acid EC50 to test compound EC50 for Punta Toro virus infected in African green monkey Vero cells
Format: functional
Conditions: not given

SMILES	Ratio EC50
CCCCCCCCCCCC1NC(=O)NC(C)=C1C(=O)OCC (stereo unspecified)	7

Test system: not listed separately
Assay: Selectivity index, ratio of MCC for African green monkey Vero cells to EC50 for Punta Toro virus infected in African green monkey Vero cells
Format: toxicity, cell-based
Conditions: not given

SMILES	Selectivity Index
CCCCCCCCCCCC1NC(=O)NC(C)=C1C(=O)OCC (stereo unspecified)	>= 33

Test system: Sindbis virus
Assay: Antiviral activity against Sindbis virus infected in African green monkey Vero cells assessed as protection against virus-induced cytopathic effect measured after 3 to 5 days by microscopic analysis
Format: functional, cell-based
Conditions: not given

SMILES	EC50
CCCCCCCCCCCC1NC(=O)NC(C)=C1C(=O)OCC (stereo unspecified)	> 100 µM
CCOC(=O)C1=C(C)NC(=O)NC1c1ccc(N(C)C)cc1 (stereo unspecified)	> 100 µM
CCOC(=O)C1=C(C)NC(=O)NC1c1cccs1 (stereo unspecified)	> 100 µM
CCOC(=O)C1C2NC(=O)NC1(C)Oc1ccccc12 (stereo unspecified)	> 100 µM
CCOC(=O)C1=C(C)NC(=O)NC1c1ccc(O)cc1 (stereo unspecified)	> 100 µM
CCOC(=O)C1=C(C)NC(=O)NC1CC(C)C (stereo unspecified)	> 100 µM

Test system: Human respirovirus 3
Assay: Antiviral activity against Para-influenza-3 virus infected in African green monkey Vero cells assessed as protection against virus-induced cytopathic effect measured after 3 to 5 days by microscopic analysis
Format: functional, cell-based
Conditions: Human respirovirus 3, Vero

SMILES	EC50
CCCCCCCCCCCC1NC(=O)NC(C)=C1C(=O)OCC (stereo unspecified)	> 100 µM
CCOC(=O)C1=C(C)NC(=O)NC1c1ccc(N(C)C)cc1 (stereo unspecified)	> 100 µM
CCOC(=O)C1=C(C)NC(=O)NC1c1cccs1 (stereo unspecified)	> 100 µM
CCOC(=O)C1=C(C)NC(=O)NC1c1ccccc1 (stereo unspecified)	> 100 µM
CCOC(=O)C1C2NC(=O)NC1(C)Oc1ccccc12 (stereo unspecified)	> 100 µM
CCOC(=O)C1=C(C)NC(=O)NC1c1ccc(O)cc1 (stereo unspecified)	> 100 µM
CCOC(=O)C1=C(C)NC(=O)NC1CC(C)C (stereo unspecified)	> 100 µM
